{
  "source": "ChEMBL document CHEMBL1123185",
  "about": "“Organic phosphorus compounds. 1. 4-(Benzothiazol-2-yl)benzylphosphonate as potent calcium antagonistic vasodilator” (J Med Chem, 1986)",
  "key": {"Cavia porcellus [1]": {"species_on_record": "Cavia porcellus", "assay": "Maximum increase in coronary flow in isolated guinea pig heart at a dose of 10 ug.", "format": "functional", "how_it_was_run": "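Langendorff-perfused isolated guinea pig heart with oxygenated (95% O2/5% CO2) Krebs-Henseleit fluid at 34 ± 1 °C and 60 cm H2O perfusion pressure. Compound dissolved in propylene glycol at 100 µg/mL and infused at 0.1 mL/min. Coronary flow recorded by electromagnetic flow meter before and after infusion, expressed as percent gain. Mean ± SE of five experiments.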"}, "Cavia porcellus [2]": {"species_on_record": "Cavia porcellus", "assay": "Effect on maximum increase in coronary flow in isolated guinea pig heart at a dose of 10 (ug/heart); Inactive", "format": "functional"}, "Cavia porcellus [3]": {"species_on_record": "Cavia porcellus", "assay": "pA2 was measured as Calcium antagonistic activity"}, "Canis familiaris [4]": {"system": "Canis familiaris", "assay": "Compound was tested for max increase in blood flow through cicumflex branch of left coronary artery, 60 min after administration", "format": "functional, Canis lupus familiaris", "how_it_was_run": "(§1)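 Anesthetized dogs (12-22 kg; pentobarbital sodium 35 mg/kg ip, supportive respiration) underwent left thoracotomy at the fourth intercostal space. Flow in the left coronary artery branch was recorded with an electromagnetic flow meter and expressed as percent increase. Compound in 0.5% CMC (10 mg/mL) was given intraduodenally at 10 mg/kg. Values are mean ± SE, six experiments.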"}, "Canis familiaris [5]": {"system": "Canis familiaris", "assay": "Change in the heart rate and hypotensive action was measured in dogs at 10 mg/kg dose, 30 min after id administration", "format": "functional, Canis lupus familiaris", "settings": "route intraduodenal", "how_it_was_run": "(§2)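 Dogs of 12-22 kg were anesthetized with pentobarbital sodium (35 mg/kg ip), given supportive respiration, and opened by left thoracotomy at the fourth intercostal space. Compound was suspended in 0.5% CMC (10 mg/mL) and given intraduodenally via cannula at 10 mg/kg. Blood pressure was taken by carotid cannula and pressure transducer, and heart rate from the ECG. Values are mean ± SE, six experiments.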"}, "Canis familiaris [6]": {"system": "Canis familiaris", "assay": "Change in the mean blood pressure and hypotensive action was measured in dogs at 10 mg/kg dose, 60 min after id administration", "format": "functional, Canis lupus familiaris", "settings": "route intraduodenal", "how_it_was_run": "as §2"}, "Canis familiaris [7]": {"system": "Canis familiaris", "assay": "Change in the mean blood pressure and hypotensive action was measured in dogs at 10 mg/kg dose, 120 min after id administration", "format": "functional, Canis lupus familiaris", "settings": "route intraduodenal", "how_it_was_run": "as §2"}, "Canis familiaris [8]": {"system": "Canis familiaris", "assay": "Change in the heart rate and hypotensive action was measured in dogs at 10 mg/kg dose, 5 min after id administration", "format": "functional, Canis lupus familiaris", "settings": "route intraduodenal", "how_it_was_run": "as §2"}, "Canis familiaris [9]": {"system": "Canis familiaris", "assay": "Compound was tested for max increase in blood flow through cicumflex branch of left coronary artery, 30 min after administration", "format": "functional, Canis lupus familiaris", "how_it_was_run": "as §1"}, "Canis familiaris [10]": {"system": "Canis familiaris", "assay": "Change in the mean blood pressure and hypotensive action was measured in dogs at 10 mg/kg dose, 30 min after id administration", "format": "functional, Canis lupus familiaris", "settings": "route intraduodenal", "how_it_was_run": "as §2"}, "Canis familiaris [11]": {"system": "Canis familiaris", "assay": "Change in the heart rate and hypotensive action was measured in dogs at 10 mg/kg dose, 60 min after id administration", "format": "functional, Canis lupus familiaris", "settings": "route intraduodenal", "how_it_was_run": "as §2"}, "Canis familiaris [12]": {"system": "Canis familiaris", "assay": "Change in the heart rate and hypotensive action was measured in dogs at 10 mg/kg dose, 120 min after id administration", "format": "functional, Canis lupus familiaris", "settings": "route intraduodenal", "how_it_was_run": "as §2"}, "Canis familiaris [13]": {"system": "Canis familiaris", "assay": "Compound was tested for max increase in blood flow through cicumflex branch of left coronary artery, 5 min after administration", "format": "functional, Canis lupus familiaris", "how_it_was_run": "as §1"}, "Canis familiaris [14]": {"system": "Canis familiaris", "assay": "Compound was tested for max increase in blood flow through cicumflex branch of left coronary artery, 120 min after administration", "format": "functional, Canis lupus familiaris", "how_it_was_run": "as §1"}, "Canis familiaris [15]": {"system": "Canis familiaris", "assay": "Change in the mean blood pressure and hypotensive action was measured in dogs at 10 mg/kg dose, 5 min after id administration", "format": "functional, Canis lupus familiaris", "settings": "route intraduodenal", "how_it_was_run": "as §2"}, "Canis familiaris [16]": {"system": "Canis familiaris", "assay": "Compound was tested for max increase in blood flow through circumflex branch of left coronary artery, 5 min after administration", "format": "functional, Canis lupus familiaris", "how_it_was_run": "as §1"}},
  "note": "Calls of active or inactive are those of the source. No cut-off for these calls is given here.",
  "data": [
    {"molecule": "CCOP(=O)(Cc1ccc(-c2nc3cccc(O)c3s2)cc1)OCC", "values": [
      {"measurement": "Increase", "setting": "Cavia porcellus [1]", "result": 20.6, "unit": "%"}
    ]},
    {"molecule": "CCCCOP(=O)(Cc1ccc(-c2nc3ccccc3s2)cc1)OCCCC", "values": [
      {"measurement": "Increase", "setting": "Cavia porcellus [1]", "result": 37.3, "unit": "%"}
    ]},
    {"molecule": "CCOP(=O)(Cc1ccc(-c2nc3ccc(Cl)cc3s2)cc1)OCC", "values": [
      {"measurement": "Increase", "setting": "Cavia porcellus [1]", "result": 54.6, "unit": "%"}
    ]},
    {"molecule": "CCOP(=O)(Cc1ccc(-c2nc3cc(OC(C)=O)ccc3s2)cc1)OCC", "values": [
      {"measurement": "Increase", "setting": "Cavia porcellus [1]", "result": 23.2, "unit": "%"}
    ]},
    {"molecule": "CCOP(=O)(Cc1ccc(-c2nc3ccc(C)cc3s2)cc1)OCC", "values": [
      {"measurement": "Increase", "setting": "Cavia porcellus [1]", "result": 31.3, "unit": "%"}
    ]},
    {"molecule": "CCOP(=O)(Cc1ccc(-c2nc3ccc(NC(C)=O)cc3s2)cc1)OCC", "values": [
      {"measurement": "Increase", "setting": "Cavia porcellus [1]", "result": 48.7, "unit": "%"}
    ]},
    {"molecule": "CC(C)OP(=O)(Cc1ccc(-c2nc3ccccc3s2)cc1)OC(C)C", "values": [
      {"measurement": "Increase", "setting": "Cavia porcellus [1]", "result": 75.6, "unit": "%"}
    ]},
    {"molecule": "CCOP(=O)(Cc1ccc(-c2nc3ccc(OC(C)=O)cc3s2)cc1)OCC", "values": [
      {"measurement": "Increase", "setting": "Cavia porcellus [1]", "result": 56.7, "unit": "%"}
    ]},
    {"molecule": "CCOP(=O)(Cc1ccc(-c2nc3ccc(O)cc3s2)cc1)OCC", "values": [
      {"measurement": "Increase", "setting": "Cavia porcellus [1]", "result": 63.3, "unit": "%"}
    ]},
    {"molecule": "CCCOP(=O)(Cc1ccc(-c2nc3ccccc3s2)cc1)OCCC", "values": [
      {"measurement": "Increase", "setting": "Cavia porcellus [1]", "result": 62.4, "unit": "%"}
    ]},
    {"molecule": "CCOP(=O)(Cc1ccc(-c2nc3cc(O)ccc3s2)cc1)OCC", "values": [
      {"measurement": "Increase", "setting": "Cavia porcellus [1]", "result": 49, "unit": "%"}
    ]},
    {"molecule": "COP(=O)(Cc1ccc(-c2nc3ccccc3s2)cc1)OC", "values": [
      {"measurement": "Increase", "setting": "Cavia porcellus [1]", "result": 34.8, "unit": "%"}
    ]},
    {"molecule": "CCOP(=O)(Cc1ccc(-c2nc3cccc(OC(C)=O)c3s2)cc1)OCC", "values": [
      {"measurement": "Increase", "setting": "Cavia porcellus [1]", "result": 71.7, "unit": "%"}
    ]},
    {"molecule": "CCOP(=O)(Cc1ccc(-c2nc3ccc(OC)cc3s2)cc1)OCC", "values": [
      {"measurement": "Increase", "setting": "Cavia porcellus [1]", "result": 20.1, "unit": "%"}
    ]},
    {"molecule": "CCOP(=O)(Cc1ccc(-c2nc3ccc(N)cc3s2)cc1)OCC.Cl", "values": [
      {"measurement": "Increase", "setting": "Cavia porcellus [1]", "result": 50, "unit": "%"}
    ]},
    {"molecule": "CCOC(=O)Cc1ccc(-c2nc3ccccc3s2)cc1", "values": [
      {"measurement": "Increase", "setting": "Cavia porcellus [2]", "result": "inactive"}
    ]},
    {"molecule": "CCOP(=O)(Cc1ccc(-c2nc3ccc([N+](=O)[O-])cc3s2)cc1)OCC", "values": [
      {"measurement": "Increase", "setting": "Cavia porcellus [2]", "result": "inactive"}
    ]},
    {"molecule": "Cc1ccc(-c2nc3ccccc3s2)cc1", "values": [
      {"measurement": "Increase", "setting": "Cavia porcellus [2]", "result": "inactive"}
    ]},
    {"molecule": "O=P(O)(O)Cc1ccc(-c2nc3ccccc3s2)cc1", "values": [
      {"measurement": "Increase", "setting": "Cavia porcellus [2]", "result": "inactive"}
    ]},
    {"molecule": "COc1ccc([C@@H]2Sc3ccccc3N(CCN(C)C)C(=O)[C@@H]2OC(C)=O)cc1.Cl", "note": "[DILTIAZEM HYDROCHLORIDE]", "values": [
      {"measurement": "Kb", "setting": "Cavia porcellus [3]", "result": 417, "unit": "nM"},
      {"measurement": "Increase", "setting": "Canis familiaris [4]", "result": 89.4, "unit": "%"},
      {"measurement": "Change", "setting": "Canis familiaris [5]", "result": -19.7, "unit": "beats min-1"},
      {"measurement": "Change", "setting": "Canis familiaris [6]", "result": -13.8, "unit": "mmHg"},
      {"measurement": "Change", "setting": "Canis familiaris [7]", "result": -14.5, "unit": "mmHg"},
      {"measurement": "Change", "setting": "Canis familiaris [8]", "result": 3.2, "unit": "beats min-1"},
      {"measurement": "Increase", "setting": "Canis familiaris [9]", "result": 85.5, "unit": "%"},
      {"measurement": "Change", "setting": "Canis familiaris [10]", "result": -10.7, "unit": "mmHg"},
      {"measurement": "Change", "setting": "Canis familiaris [11]", "result": -29.2, "unit": "beats min-1"},
      {"measurement": "Change", "setting": "Canis familiaris [12]", "result": -27.2, "unit": "beats min-1"},
      {"measurement": "Increase", "setting": "Canis familiaris [13]", "result": 6.5, "unit": "%"},
      {"measurement": "Increase", "setting": "Cavia porcellus [1]", "result": 63.9, "unit": "%"},
      {"measurement": "Increase", "setting": "Canis familiaris [14]", "result": 74.6, "unit": "%"},
      {"measurement": "Change", "setting": "Canis familiaris [15]", "result": -2.7, "unit": "mmHg"}
    ]},
    {"molecule": "CCOP(=O)(Cc1ccc(-c2nc3ccccc3s2)cc1)OCC", "note": "[FOSTEDIL]", "values": [
      {"measurement": "Kb", "setting": "Cavia porcellus [3]", "result": 120, "unit": "nM"},
      {"measurement": "Increase", "setting": "Canis familiaris [4]", "result": 87.5, "unit": "%"},
      {"measurement": "Change", "setting": "Canis familiaris [5]", "result": -18.3, "unit": "beats min-1"},
      {"measurement": "Change", "setting": "Canis familiaris [6]", "result": -12, "unit": "mmHg"},
      {"measurement": "Change", "setting": "Canis familiaris [7]", "result": -13.3, "unit": "mmHg"},
      {"measurement": "Change", "setting": "Canis familiaris [8]", "result": -6.9, "unit": "beats min-1"},
      {"measurement": "Increase", "setting": "Canis familiaris [9]", "result": 65.2, "unit": "%"},
      {"measurement": "Change", "setting": "Canis familiaris [10]", "result": -9.7, "unit": "mmHg"},
      {"measurement": "Change", "setting": "Canis familiaris [11]", "result": -20.8, "unit": "beats min-1"},
      {"measurement": "Change", "setting": "Canis familiaris [12]", "result": -18.7, "unit": "beats min-1"},
      {"measurement": "Increase", "setting": "Canis familiaris [16]", "result": 28.2, "unit": "%"},
      {"measurement": "Increase", "setting": "Cavia porcellus [1]", "result": 79.9, "unit": "%"},
      {"measurement": "Increase", "setting": "Canis familiaris [14]", "result": 91.8, "unit": "%"},
      {"measurement": "Change", "setting": "Canis familiaris [15]", "result": -13.4, "unit": "mmHg"}
    ]},
    {"molecule": "COc1ccc(Cc2nccc3cc(OC)c(OC)cc23)cc1OC.Cl", "note": "[PAPAVERINE HYDROCHLORIDE]", "values": [
      {"measurement": "Increase", "setting": "Cavia porcellus [1]", "result": 55.8, "unit": "%"}
    ]}
  ]
}
